Type in all cases: functional, cell-based
The test system of one test is BXPC-3. Nature of the test: Cytotoxicity against human BXPC3 cells after 4 days by MTT assay. As to conditions: BXPC-3, 96 h. Summed up: (§1)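 Panel of nine human cancer lines tested in parallel: BXPC-3 (pancreatic), NCI-446 (lung), MCF-7 (breast), HEPG-2 (liver), A549 (lung), A2780 (ovarian), Bel7402 (liver), HT-29 (colon), and KB (epidermoid carcinoma of nasopharynx). Cells were exposed for 4 days of incubation, viability was read by MTT, and values were expressed as the doses required for the response.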
A general note: Tetrazolium assays rely on reduction of a dye to a coloured formazan, in cell work by metabolically active cells.

Test [1] can be described thus: Cytotoxicity against human NCI446 cells after 4 days by MTT assay. As to conditions: NCI446, 96 h. The gist of the method: as §1
The next test has as its system HepG2. As to the kind of experiment: Cytotoxicity against human HepG2 cells after 4 days by MTT assay. Particulars: HepG2, 96 h. The gist of the method:
as §1

The next test has as its system A549. As to the kind of experiment: Cytotoxicity against human A549 cells after 4 days by MTT assay. Particulars: A549, 96 h. The gist of the method:
as §1

The next test has as its system A2780. Nature of the test: Cytotoxicity against human A2780 cells after 4 days by MTT assay. As to conditions: A2780, 96 h. Summed up: as §1
For the next test, the system named is Bel-7402. As to the kind of experiment: Cytotoxicity against human BEL-7402 cells after 4 days by MTT assay. Particulars: Bel-7402, 96 h. The gist of the method: as §1
The test system of a further test is HT-29. Nature of the test: Cytotoxicity against human HT29 cells after 4 days by MTT assay. Particulars: HT-29, 96 h. Summed up:
as §1

The test system of the next test is KB. As to the kind of experiment: Cytotoxicity against human KB cells after 4 days by MTT assay. Particulars: 96 h. The gist of the method:
as §1

In the next test the test system is MCF7. As to the kind of experiment: Cytotoxicity against human MCF7 cells after 4 days by MTT assay. Particulars: MCF7, 96 h. Summed up:
as §1

The values below come from ChEMBL document CHEMBL1158155, “Novel hexacyclic camptothecin derivatives. Part 1: synthesis and cytotoxicity of camptothecins with an A-ring fused 1,3-oxazine ring” (Bioorg Med Chem Lett, 2008).

A word on the IC50: it is the point on the concentration scale where inhibition reaches its midpoint.

For the compound `CCCN1COc2ccc3nc4c(cc3c2C1)Cn1c-4cc2c(c1=O)COC(=O)[C@]2(O)CC`, the IC50 stood at 150 nM in the test on BXPC-3; 3900 nM in [1]; 10 nM with HepG2; 110 nM in the test on A549; 90 nM in the test with A2780; 1430 nM in the test with Bel-7402. In addition, the results for the concentration for half-maximal inhibition (IC50) with HT-29 and with KB were 180 nM and 670 nM, respectively.
`CCN1COc2ccc3nc4c(cc3c2C1)Cn1c-4cc2c(c1=O)COC(=O)[C@]2(O)CC`: the IC50 in the test with BXPC-3 came out at 190 nM; in test [1] it was 230 nM; in the test with MCF7 it was 210 nM; in the test with HepG2, 50 nM; with A549, 160 nM; with A2780 it was 120 nM. Further, the IC50 is 810 nM in the test on Bel-7402, 140 nM with HT-29 and 120 nM in the test with KB.
On to `CC[C@@]1(O)C(=O)OCc2c1cc1n(c2=O)Cc2cc3c4c(ccc3nc2-1)OCN(Cc1ccc(OC)cc1)C4`, for which the IC50 in the test on BXPC-3 turned out to be 1240 nM; in test [1] it was 56800 nM; with HepG2 it was 1470 nM; in the test with A549 it was 30 nM; with A2780, 17600 nM; in the test on Bel-7402 it was 9580 nM. Besides, the IC50 with HT-29 is 1680 nM; in the test on KB, 80 nM.
In the case of `CC[C@@]1(O)C(=O)OCc2c1cc1n(c2=O)Cc2cc3c4c(ccc3nc2-1)OCN(Cc1ccccc1)C4`, the IC50 in the test with BXPC-3 turned out to be 210 nM; in [1] it was 6230 nM; with MCF7, 1600 nM; in the test with HepG2, 110 nM; in the test with A549, 80 nM; with A2780, 910 nM. Also, the IC50 in the test on Bel-7402 turned out to be 1580 nM; in the test with HT-29 it was 100 nM; with KB it was 40 nM.
Take `CC[C@@]1(O)C(=O)OCc2c1cc1n(c2=O)Cc2cc3c4c(ccc3nc2-1)OCN(c1ccccc1C)C4`: the IC50 was 530 nM in the test with BXPC-3; 1140 nM in test [1]; 180 nM in the test with HepG2; 1210 nM with A549; 4260 nM in the test with A2780; 6000 nM with Bel-7402. Also, the IC50 in the test on HT-29 came to 220 nM; in the test on KB, 60 nM.
On to `CC[C@@]1(O)C(=O)OCc2c1cc1n(c2=O)Cc2cc3c4c(ccc3nc2-1)OCN(c1cccc(C)c1)C4`, for which the IC50 with BXPC-3 came to 580 nM; in [1] it was 7030 nM; with HepG2 it was 930 nM; in the test with A549, 420 nM; in the test with A2780, 850 nM; in the test with Bel-7402, 5430 nM. In addition, the values for the IC50 in the test with HT-29 and in the test with KB were 340 nM and 40 nM, respectively.
For `CC[C@@]1(O)C(=O)OCc2c1cc1n(c2=O)Cc2cc3c4c(ccc3nc2-1)OCN(c1ccc(C)cc1)C4`, the IC50 in the test on BXPC-3 was determined as 2050 nM; in test [1], 9390 nM; in the test with MCF7 it was 1640 nM; in the test with A549, 570 nM; with A2780, 2160 nM; in the test on Bel-7402, 3860 nM. For the same compound, the IC50 in the test on HT-29 worked out at 530 nM; in the test on KB, 340 nM.
In the case of `CC[C@@]1(O)C(=O)OCc2c1cc1n(c2=O)Cc2cc3c4c(ccc3nc2-1)OCN(c1ccccc1OC)C4`, the IC50 in the test on BXPC-3 was determined as 3340 nM; with MCF7, 1400 nM; with HepG2 it was 130 nM; in the test on A549, 720 nM; in the test with A2780, 2990 nM; in the test with Bel-7402 it was 2230 nM. Besides, the values for the IC50 with HT-29 and with KB were 310 nM and 290 nM, respectively.
For `CC[C@@]1(O)C(=O)OCc2c1cc1n(c2=O)Cc2cc3c4c(ccc3nc2-1)OCN(c1ccc(F)cc1F)C4`, the IC50 with BXPC-3 came out at 1570 nM; in the test on MCF7, 4480 nM; in the test on HepG2 it was 550 nM; in the test on A549, 390 nM; in the test on A2780, 2070 nM; with Bel-7402 it was 4700 nM. Besides, the IC50 with HT-29 worked out at 620 nM; in the test with KB, 660 nM.
As for `CC[C@@]1(O)C(=O)OCc2c1cc1n(c2=O)Cc2cc3c4c(ccc3nc2-1)OCN(c1ccccc1Cl)C4`, the IC50 turned out to be 890 nM with BXPC-3; 19200 nM in test [1]; 2000 nM with MCF7; 450 nM with A549; 4100 nM in the test with A2780; 15200 nM in the test with Bel-7402. Moreover, the IC50 with HT-29 was determined as 1050 nM; in the test on KB, 330 nM.
For the compound `CC[C@@]1(O)C(=O)OCc2c1cc1n(c2=O)Cc2cc3c4c(ccc3nc2-1)OCN(c1ccc(Cl)cc1)C4`, the IC50 in the test on BXPC-3 is 510 nM; with MCF7 it was 5000 nM; in the test on HepG2, 170 nM; in the test on A549 it was 310 nM; with A2780, 820 nM; in the test on Bel-7402, 16300 nM. Further, the IC50 with HT-29 is 210 nM; in the test with KB it was 230 nM.
For `CC[C@@]1(O)C(=O)OCc2c1cc1n(c2=O)Cc2cc3c4c(ccc3nc2-1)OCN(c1ccc(F)c(F)c1F)C4`, the IC50 with BXPC-3 was 120 nM; in the test with MCF7, 2590 nM; with A549, 280 nM; in the test on A2780, 1070 nM; in the test with Bel-7402, 13100 nM; in the test with HT-29, 620 nM. Besides, the IC50 in the test on KB was determined as 280 nM.
With `CC[C@@]1(O)C(=O)OCc2c1cc1n(c2=O)Cc2cc3c4c(ccc3nc2-1)OCN(c1ccc(F)c(Cl)c1)C4`, the IC50 in the test with BXPC-3 was 920 nM; in the test with MCF7 it was 9510 nM; with HepG2, 180 nM; in the test on A549 it was 560 nM; in the test with A2780, 3100 nM; with Bel-7402, 3060 nM. The IC50 came out at 1130 nM in the test on HT-29 and 620 nM in the test with KB.
`CC[C@@]1(O)C(=O)OCc2c1cc1n(c2=O)Cc2cc3c4c(ccc3nc2-1)OCN(Cc1ccc(F)cc1)C4`: the IC50 in the test on BXPC-3 was found to be 1730 nM; in [1], 43200 nM; with MCF7, 650 nM; in the test with HepG2, 140 nM; in the test with A549, 120 nM; with A2780 it was 11600 nM. The IC50 is 5220 nM in the test with Bel-7402, 1190 nM with HT-29 and 60 nM in the test with KB.
Turning to `CC[C@@]1(O)C(=O)OCc2c1cc1n(c2=O)Cc2cc3c4c(ccc3nc2-1)OCN(C)C4`, the IC50 in the test on BXPC-3 was found to be 480 nM; in [1], 37300 nM; in the test on MCF7, 4520 nM; in the test with HepG2 it was 640 nM; in the test with A549 it was 410 nM; with A2780, 530 nM. The figures for the IC50 with Bel-7402, with HT-29 and in the test on KB were 1670 nM, 690 nM and 670 nM, respectively.
In the case of `CCCCN1COc2ccc3nc4c(cc3c2C1)Cn1c-4cc2c(c1=O)COC(=O)[C@]2(O)CC`, the IC50 with BXPC-3 is 970 nM; in test [1] it was 10100 nM; in the test with MCF7, 550 nM; in the test on HepG2, 350 nM; in the test on A549 it was 200 nM; with A2780 it was 3190 nM. Moreover, the IC50 in the test with Bel-7402 came out at 4010 nM; in the test with HT-29, 130 nM; in the test on KB it was 90 nM.
Regarding `CC[C@@]1(O)C(=O)OCc2c1cc1n(c2=O)Cc2cc3c4c(ccc3nc2-1)OCN(c1ccc(OC)cc1)C4`, the IC50 amounted to 420 nM in the test on BXPC-3; 14400 nM in test [1]; 120 nM in the test with HepG2; 270 nM with A549; 1120 nM with A2780; 4990 nM with Bel-7402. Also, the values for the IC50 in the test with HT-29 and in the test with KB were 310 nM and 230 nM, respectively.
On to `CC[C@@]1(O)C(=O)OCc2c1cc1n(c2=O)Cc2cc3c4c(ccc3nc2-1)OCN(c1ccccc1)C4`, for which the IC50 worked out at 190 nM in the test on BXPC-3; 2750 nM in the test with MCF7; 30 nM with HepG2; 770 nM with A549; 3430 nM with A2780; 7130 nM with Bel-7402. Besides, the IC50 was 480 nM in the test on HT-29 and 670 nM with KB.
As to `CC[C@@]1(O)C(=O)OCc2c1cc1n(c2=O)Cc2cc3ccccc3nc2-1` [CAMPTOTHECIN], the IC50 with BXPC-3 turned out to be 240 nM; in test [1], 3280 nM; in the test with MCF7, 200 nM; in the test with HepG2, 130 nM; in the test on A549 it was 10 nM; in the test on A2780, 200 nM. In addition, the IC50 in the test with Bel-7402 was 170 nM; in the test with HT-29, 90 nM; in the test on KB it was 3 nM.
For the compound `CC[C@@]1(O)C(=O)OCc2c1cc1n(c2=O)Cc2cc3c(CN(C)C)c(O)ccc3nc2-1` [TOPOTECAN], the IC50 in the test with BXPC-3 came to 620 nM; in test [1], 10100 nM; with MCF7, 1200 nM; in the test on A549, 220 nM; in the test with A2780 it was 3350 nM; with Bel-7402 it was 3130 nM. The IC50 in the test with HT-29 was determined as 880 nM; with KB, 220 nM.
